L major viab: inhibitors of Leishmania major promastigote growth. Leishmania major promastigotes, resazurin fluorescence viability. inhibition, % at 10 µM. hit rate 9% among 200,000. AID 1063;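 also: promastigotes grown with compound for 44 hours at 28 °C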
Arbovirus anti: arbovirus infection inhibition | arbovirus infection cell-based antiviral screen | inhibition, % at 10 µM | hit rate 0.37% among 200,000 | AID 1251; in the data active = inhibition above about 30%
Wee1 stabilizer: blocks degradation of human Wee1 kinase | P30291 | HeLa Luc-Wee1K328M stability, luciferase luminescence; 100% = proteasome inhibitor MG132 effect | reporter increase, % at 5 µM | hit rate 1.2% among 220,000;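 active = activation above the mean of all tested compounds plus 3 SD, set per screening run, cut at about 8.8% in these data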;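 also: cells exposed to compound for 20 h before luminescence read; 0% = DMSO alone and 100% = MG132 at 30 µM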
CHOP inhibitor: blocks CHOP induction under ER stress; CHO-K1 CHOP-promoter luciferase, tunicamycin-induced, 15-18 h; inhibition, % at 10 µM; hit rate 3.8% among 220,000;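 active = compounds that reduced the stress-induced luciferase reporter signal by more than about 70% of percent inhibition, limit read from the data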;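 also: 0% = tunicamycin plus vehicle and 100% = wells without tunicamycin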
Rad51 HR inh: Rad51 (human) homologous recombination inhibition; hRad51 DNA strand exchange, fluorescence dequenching; Q06609; inhibition, % at 10 µM; hit rate 0.085% among 200,000; AID 1385;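 active = inhibition above 40% at the single screening dose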;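 also: 0% = DMSO control wells and 100% = blanks with heterologous ssDNA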
Target sequence (Q06609 whole entry, looked up): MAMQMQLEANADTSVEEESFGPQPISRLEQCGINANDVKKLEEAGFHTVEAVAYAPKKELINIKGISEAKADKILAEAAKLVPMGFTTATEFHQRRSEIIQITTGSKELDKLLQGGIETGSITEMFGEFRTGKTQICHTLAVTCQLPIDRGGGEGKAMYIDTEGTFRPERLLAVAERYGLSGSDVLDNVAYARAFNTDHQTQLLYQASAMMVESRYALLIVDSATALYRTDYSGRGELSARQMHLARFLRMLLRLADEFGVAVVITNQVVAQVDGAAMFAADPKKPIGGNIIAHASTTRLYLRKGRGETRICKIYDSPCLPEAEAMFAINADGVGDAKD
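Read-out basis: percent inhibition relative to plate controls and blanks / Assay system: human Rad51 nucleoprotein filaments preassembled on unlabelled ssDNA / Timing: filaments 15 min 37 °C, then compound 30 min / Control set: per-plate controls and blanks / Technique: fluorescence dequenching at 485/520 nm / Compound: 10 µM final, single point / Also added: Fluorescein- and BHQ1-tagged 47-mer duplex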
PKD1 inh: PKD1 (human) kinase inhibition. PKD1 kinase fluorescence polarization assay. Q15139. hit rate 0.056% among 200,000. inhibition, % (concentration not given with the values)
Numbers without * were called inactive; i = inactive; . = not tested or not shown. Sampled rows, rich in hits. Any-hit rate of the full collection: about 12%. Rule as the data show it, unless noted: active = inhibition above about 50%; inactive = the rest.

SMILES | L major viab | Arbovirus anti | Wee1 stabilizer | CHOP inhibitor | Rad51 HR inh | PKD1 inh
O=[N+]([O-])c1nn(-c2ccc3c(c2)OCCO3)n(O)c1=NCCCO | 72.1* | -20.1 | 0.1 | 32.3 | -2.0 | 0.5
CN1CCC(OC(c2ccccc2)c2ccccc2)CC1 | 6.7 | -14.6 | 0.1 | -4.4 | 2.4 | -8.7
CC(=O)c1sc(Nc2nc3cc4c(cc3s2)OCO4)nc1C | 40.3 | -2.8 | -0.6 | -36.8 | 32.1 | 6.5
CCOc1ccc(CN2CCN(Cc3[nH]c4ccccc4c3C)CC2CCO)cc1 (stereo not drawn) | 77.2* | -13.2 | 4.9 | 21.9 | 18.2 | -1.0
CCOC(=O)/C=c1\s/c(=C\c2ccc(C)cc2)c(=O)n1CC(=O)NCc1ccco1 | 43.9 | -16.2 | 0.2 | 64.2 | 0.7 | -13.9
O=C(/C=C/c1ccco1)Nc1nc(-c2ccccn2)cs1 | 99.8* | 1.1 | -1.6 | -111.8 | -3.5 | -1.7
CCOC(=O)c1cnc2c(N=Nc3cccc(Cl)c3)c(N)nn2c1N | -6.0 | -11.1 | 1.7 | 51.7 | 1.7 | -2.8
Cc1c(NC(=O)CN2CCCC(C)C2)ccc2nsnc12 (stereo not drawn) | 1.0 | -4.0 | -1.0 | 7.5 | -5.2 | -3.8
O=C(c1ccc(Cl)cc1)C1CCCN(Cc2cccn2-c2cccnc2)C1 (stereo not drawn) | 86.7* | 11.7 | 2.3 | 45.4 | 19.9 | -4.8
c1ccc(C(c2nnnn2Cc2ccco2)N2CCN(c3nc4ccccc4s3)CC2)cc1 (stereo not drawn) | 98.5* | 17.8 | 0.0 | 23.6 | -2.7 | -0.6
c1cc(N2CCCC2)ccc1C(c1nnnn1C1CCCCC1)N1CCOCC1 (stereo not drawn) | 88.4* | -4.1 | 0.5 | 3.9 | -0.7 | -4.0
COc1ccccc1-c1cc(C(=O)N2CCCc3ccccc32)no1 | 1.6 | -0.3 | 9.8* | 18.8 | 13.0 | 4.7
CC(=O)Nc1ccc(S(=O)(=O)NC2=C(N3CCN(Cc4ccccc4)CC3)C(=O)c3ccccc3C2=O)cc1 | 99.5* | -22.0 | -0.3 | 28.4 | . | 4.1
COC(=O)c1ccc(C(=O)NC(=S)Nc2ccc3nc(SC)sc3c2)cc1 | -6.8 | -5.8 | -1.0 | 72.1* | -28.1 | 0.1
CCCC(=O)N1CCN(c2ccc(NC(=O)c3ccc(Br)o3)cc2)CC1 | -3.4 | 5.4 | 5.9 | -2.7 | 13.9 | 3.6
Nc1cc(Cl)ccc1Oc1ccccc1 | 3.0 | -5.6 | -1.2 | 37.0 | -2.3 | -33.3
O=C(Nc1ccccc1N1CCCCC1)c1ccc(Cl)c([N+](=O)[O-])c1 | 16.8 | -0.2 | -1.1 | -28.7 | 0.1 | -3.5
Cc1cc(/C=N/n2c(COc3ccccc3C)nc3ccccc3c2=O)c(O)c([N+](=O)[O-])c1 | 1.1 | -27.1 | -2.0 | 53.4 | -4.3 | 4.1
CC(C)CCN(C(=O)COc1ccc(C#N)cc1)c1c(N)n(Cc2ccccc2)c(=O)[nH]c1=O | -1.3 | -8.0 | 5.4 | 6.2 | . | 2.2
CCCCCCCCCCCCCCCC(=O)OC(CC(=O)O)C[N+](C)(C)C (stereo not drawn) | . | . | . | -4.9 | . | .
CN(C)CCNC(=O)c1cccc(NS(=O)(=O)c2ccc(Cl)c(Cl)c2)c1 | -5.3 | 13.2 | -2.4 | 11.6 | -7.6 | 0.5
Cc1c(N2C(=O)c3cccc4cccc(c34)C2=O)cnn1C | . | . | -2.0 | 20.1 | -2.0 | .
Cc1ccccc1OCc1nnc(SCC(=O)Nc2c(C)n(C)n(-c3ccccc3)c2=O)n1-c1ccccc1 | 58.7* | 3.9 | -2.2 | 40.1 | 4.8 | -10.6
COc1c(C)cccc1C(=O)Nc1ccc(N2CCN(S(C)(=O)=O)CC2)cc1 | -0.8 | 6.7 | -2.6 | -49.9 | -10.0 | -5.2
Oc1ccc(N=Nc2n[nH]c(-c3ccc(Cl)cc3)n2)cc1 | -0.4 | -15.4 | -0.2 | 75.2* | -1.5 | -1.5
SMILES | L major viab | Arbovirus anti | Wee1 stabilizer | CHOP inhibitor | Rad51 HR inh | PKD1 inh
C=C1CCN(CC(=O)OC)S(=O)(=O)c2ccccc21 | . | . | . | 10.3 | 0.5 | .
COc1cccc(/C=N/NC(=O)c2ccc(CN3c4cccc5cccc(c45)S3(=O)=O)cc2)c1 | 82.1* | -10.0 | -2.4 | 20.1 | 8.4 | -16.7
COc1cc(C(=O)Oc2cccc(C=O)c2)cc(OC)c1OC | 18.4 | -2.4 | 3.2 | 18.5 | . | 0.1
COc1ccc(/C=N/Nc2ncnc3c2[nH]c2ccccc23)c(OC)c1OC | 65.8* | -3.2 | 3.7 | 23.2 | 0.1 | 0.4
COc1ccc(OC)c(C(c2nnnn2C2CCCC2)N2CCN(c3ccccc3)CC2)c1 (stereo not drawn) | 96.8* | -1.4 | -1.1 | -9.8 | 2.5 | -0.5
COc1ccc(-c2nc(-c3ccccc3)c(-c3cccs3)[nH]2)cc1OC | 66.2* | -17.5 | -1.0 | 20.9 | -52.7 | -6.8
COCCn1nnnc1CN(CCc1ccccc1)Cc1cc2cc(OC)ccc2[nH]c1=O | 13.6 | . | -1.2 | . | 6.7 | 3.0
COCc1ccc([C@@H]2C[C@H]3CN(Cc4ccccc4C)C(=O)[C@]34CCCN24)o1 | 3.0 | 1.8 | 1.9 | 46.9 | 12.2 | -5.1
O=C(CSc1nccc(-c2cccs2)n1)Nc1ccccc1 | . | . | -2.4 | 12.2 | -1.1 | .
CCCCC1(CO)C(=O)N(c2ccccc2)N(c2ccccc2)C1=O | . | . | 2.8 | -13.2 | -3.3 | .
Cc1ccc(C(=O)N2CCN(c3ncccn3)CC2)cc1S(=O)(=O)N1CCCCC1 | 59.4* | -1.1 | -2.8 | 25.4 | -3.5 | -9.9
Cc1cccc(NC(=O)Cn2c(O)c(N=NC(N)=S)c3ccccc32)c1 | . | . | 0.8 | 94.2* | -28.3 | .
CCCCCCCCCCCCCCCCCCNC(=O)OCC(COP(=O)([O-])OCC[n+]1ccsc1)OC (stereo not drawn) | . | . | . | -13.1 | . | .
S=C(c1ccc(-c2cc(Cl)ccc2Cl)o1)N1CCCCC1 | 54.4* | -4.2 | 0.8 | 16.8 | 10.9 | -13.1
Cc1ccc2c(C)nc(Nc3nc(CSc4nnnn4-c4ccccc4)cc(=O)[nH]3)nc2c1 | -3.7 | -17.8 | 1.4 | 67.6 | . | 2.1
COc1cc(/C=N/NC(N)=O)ccc1OCC(=O)Nc1cc(C)c(C)cc1Br | -0.4 | 2.9 | 0.8 | 35.0 | 10.6 | -3.4
CCNCc1cc(Cl)cc(OC)c1OC(C)C | -2.1 | 2.5 | 9.2* | 6.9 | -46.3 | -4.8
CC1CN(CCOc2ccc([N+](=O)[O-])cc2)CC(C)O1 (stereo not drawn) | 85.4* | 10.1 | -0.6 | 14.2 | 6.1 | -4.7
CCN1/C(=C/C=C/c2oc3ccc(-c4ccccc4)cc3[n+]2CC)Oc2ccc(-c3ccccc3)cc21 | 100.4* | -28.2 | -1.3 | 107.7* | i | -6.7
COc1ccc(C(c2nnnn2C(C)(C)C)N2CCN(c3nc4ccccc4s3)CC2)cc1 (stereo not drawn) | 56.9* | 14.2 | -1.8 | 13.2 | -2.4 | -1.2
c1ccc(CCCNCC2COc3ccccc3O2)cc1 (stereo not drawn) | 91.1* | 21.7 | -4.6 | -13.3 | -8.5 | -13.0
CNC(=O)C1CCCN1S(=O)(=O)c1ccc(OC)cc1 (stereo not drawn) | -2.9 | 16.4 | -0.1 | 32.9 | 3.0 | -1.4
CCSc1nc2ccccc2n1CC(N)=O | -8.5 | -1.1 | -2.8 | 16.0 | . | -9.8
Cc1ccc(C(=O)NC(=O)CSc2ncccc2C(=O)O)cc1 | -0.4 | 4.1 | -4.0 | 2.3 | . | 1.1
C/C(=N\NC(=O)c1cc(-c2cccs2)nc2ccccc12)c1ccccn1 | 100.3* | -22.9 | -1.3 | 50.2 | 8.3 | 4.9
CC(C)NC(=O)C1CCN(C2CCN(C(=O)c3scc4c3CCCC4)CC2)CC1 | 52.4* | 0.1 | 5.9 | 8.6 | -11.9 | -4.9
Clc1ccc2nc(C3CCN(Cc4nnnn4C4CCCCC4)CC3)[nH]c2c1 | 18.6 | -7.6 | 0.1 | 3.5 | -11.0 | 5.8

Bioassay records deposited in PubChem BioAssay by several laboratories.
